{
  "source": "paper PMC7453568",
  "about": "(ACS Central Science, 2020)",
  "key": {"KRAS^G13D": {"target": "KRAS^G13D (Homo sapiens, UniProt P01116, G13D)", "test": "KRAS engagement/degradation in HCT 116 cells", "format": "cell-based", "details": "HCT 116 cells (heterozygous KRAS^G13D), up to 10 μM"}, "KRAS^G12C [1]": {"target": "T1, KRAS^G12C (Homo sapiens, UniProt P01116, G12C)", "test": "KRAS^G12C degradation, total KRAS levels by immunoblotting", "format": "cell-based"}, "KRAS^G12C [2]": {"target": "T1, KRAS^G12C", "test": "KRAS^G12C engagement, band shift of PROTAC-conjugated KRAS on immunoblot", "format": "cell-based", "details": "2.5 μM", "method_in_brief": "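KRAS was immunoblotted from independent wells harvested the same day. Engagement was the intensity of the higher-molecular-weight, PROTAC-modified band relative to unbound KRAS in DMSO samples. Mean ± SD, two biological replicates.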"}, "pErk": {"system": "pErk", "test": "Erk signaling", "format": "cell-based, human", "details": "for pErk: MIA PaCa-2 and NCI-H23 cells, 6 and 24 h", "method_in_brief": "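Human KRAS^G12C cancer cells were treated for 24 h over a degrader dose range (NCI-H2030, heterozygous NCI-H23). Separately, MIA PaCa-2 and NCI-H23 received degrader or parent covalent inhibitor for 6 and 24 h, and time courses used 2.5 μM degrader. pErk and total Erk were immunoblotted and quantified against DMSO-treated cells. Lysates came from independent wells harvested the same day. Time-course data: mean ± SD, two biological replicates.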"}, "NCI-H2030 cells": {"system": "NCI-H2030 cells", "test": "Cell viability assay", "format": "cell-based, human", "details": "homozygous NCI-H2030 cells, MTS, 72 h"}, "NCI-H23 cells": {"system": "NCI-H23 cells", "test": "Cell viability assay", "format": "cell-based, human", "details": "heterozygous NCI-H23 cells, MTS, 72 h"}, "[3]": {"details": "MIA PaCa-2, NCI-H23 and SW1573 cells, 2.5 μM, 6-72 h time course"}, "[4]": {"details": "NCI-H2030 cells, 2.5 μM, 24 h time course"}},
  "note": "Entries after “also recorded” stand apart in the source; their conditions may differ.",
  "data": [
    {"smiles": "C=C(F)C(=O)N1CCN(c2nc(OC[C@@H]3CCCN3CCCOCCC(=O)N[C@H](C(=O)N3C[C@H](O)C[C@H]3C(=O)NCc3ccc(-c4scnc4C)cc3)C(C)(C)C)nc3c2CCN(c2cccc4cccc(Cl)c24)C3)C[C@@H]1CC#N", "note": "[LC-2]", "values": [
      {"measurement": "engagement or degradation of KRAS^G13D", "setting": "KRAS^G13D", "value": "No engagement or degradation"},
      {"measurement": "Dmax", "setting": "KRAS^G12C [1]; MIA PaCa-2, MIA PaCa-2 cells, KRAS^G12C +/+, 24 h", "value": "~75", "unit": "%"},
      {"measurement": "duration of KRAS degradation", "setting": "KRAS^G12C [1]; [3]", "value": "sustained up to 72 h"},
      {"measurement": "time to maximal KRAS degradation", "setting": "KRAS^G12C [1]; [3]", "value": "≤ 24", "unit": "h"},
      {"measurement": "Dmax", "setting": "KRAS^G12C [1]; NCI-H23, NCI-H23 cells, KRAS^G12C +/−, 24 h", "value": "~90", "unit": "%"},
      {"measurement": "KRAS degradation", "setting": "KRAS^G12C [1]; NCI-H23 cells (heterozygous)", "value": "> 50", "unit": "%"},
      {"measurement": "KRAS degradation with neddylation inhibition", "setting": "KRAS^G12C [1]; NCI-H23 cells, 2.5 μM LC-2, 24 h", "value": "rescues; also recorded: rescued KRAS degradation"},
      {"measurement": "KRAS^G12C level rebound", "setting": "KRAS^G12C [1]; NCI-H23 cells, 2.5 μM, 72 h time course", "value": "began to rebound at 72 h"},
      {"measurement": "Dmax", "setting": "KRAS^G12C [1]; NCI-H358, NCI-H358 cells, KRAS^G12C +/−, 24 h", "value": "~40", "unit": "%"},
      {"measurement": "Dmax", "setting": "KRAS^G12C [1]; NCI-H2030, NCI-H2030 cells, KRAS^G12C +/+, 24 h", "value": "~75", "unit": "%"},
      {"measurement": "KRAS^G12C levels with neddylation inhibitor MLN4924", "setting": "KRAS^G12C [1]; NCI-H2030 cells, 1 μM MLN4924, 2.5 μM LC-2, 4 h", "value": "rescued KRAS^G12C levels"},
      {"measurement": "KRAS^G12C levels with proteasome inhibitor epoxomicin", "setting": "KRAS^G12C [1]; NCI-H2030 cells, 1 μM epoxomicin, 2.5 μM LC-2, 4 h", "value": "rescued KRAS^G12C levels"},
      {"measurement": "KRAS^G12C degradation", "setting": "KRAS^G12C [1]; NCI-H2030 cells, 2.5 μM, 4 h", "value": "~65", "unit": "%"},
      {"measurement": "persistence of maximal degradation", "setting": "KRAS^G12C [1]; [4]", "value": "persisted up to 24 h; also recorded: maintained up to 24 h"},
      {"measurement": "time to maximum degradation", "setting": "KRAS^G12C [1]; [4]", "value": "≤ 8", "unit": "h"},
      {"measurement": "lowest concentration inducing maximal degradation of endogenous KRAS^G12C", "setting": "KRAS^G12C [1]; NCI-H2030 cells, 24 h", "value": 2.5, "unit": "µM"},
      {"measurement": "KRAS levels, dose response", "setting": "KRAS^G12C [1]; NCI-H2030 cells, 24 h, increasing concentrations", "value": "degrades KRAS^G12C in a dose-dependent manner"},
      {"measurement": "Dmax", "setting": "KRAS^G12C [1]; SW1573, SW1573 cells, KRAS^G12C +/+, 24 h", "value": "~90", "unit": "%"},
      {"measurement": "time to maximal degradation", "setting": "KRAS^G12C [1]; SW1573 cells, 2.5 μM, 24 h time course", "value": 12, "unit": "h"},
      {"measurement": "time at which KRAS^G12C binding/engagement is seen", "setting": "KRAS^G12C [2]; NCI-H2030 cells", "value": "≤ 1", "unit": "h"},
      {"measurement": "time at which KRAS engagement is seen", "setting": "KRAS^G12C [2]; SW1573 cells", "value": "≤ 1", "unit": "h"},
      {"measurement": "pErk", "setting": "pErk; 2.5 μM", "value": "suppressed"},
      {"measurement": "pErk signaling, dose response", "setting": "pErk; NCI-H23 cells, 24 h", "value": "dose-dependent decrease"},
      {"measurement": "pErk signaling, dose response", "setting": "pErk; NCI-H2030 cells, 24 h", "value": "dose-dependent decrease"},
      {"measurement": "pErk levels versus DMSO-treated cells", "setting": "pErk; SW1573 cells, 2.5 μM, 24 h", "value": "significantly lower"},
      {"measurement": "total Erk versus DMSO", "setting": "pErk; SW1573 cells, 2.5 μM, all time points", "value": "increased"},
      {"measurement": "phosphorylated Erk", "setting": "pErk; SW1573 cells, 2.5 μM, between 1 and 4 h", "value": "inhibited"},
      {"measurement": "pErk levels", "setting": "pErk; SW1573 cells, 2.5 μM, between 8 and 24 h", "value": "rebounded"}
    ]},
    {"smiles": "C=C(F)C(=O)N1CCN(c2nc(OC[C@@H]3CCCN3C)nc3c2CCN(c2cccc4cccc(Cl)c24)C3)C[C@@H]1CC#N", "note": "[MRTX849]", "values": [
      {"measurement": "cell viability (antiproliferative potency)", "setting": "NCI-H2030 cells", "value": "more antiproliferative"},
      {"measurement": "pErk", "setting": "pErk; 0.10 μM", "value": "suppressed"},
      {"measurement": "cell viability (antiproliferative potency)", "setting": "NCI-H23 cells", "value": "more antiproliferative"}
    ]}
  ]
}
